Results from ChEMBL document CHEMBL5143748, “Quinolines and Oxazino-quinoline Derivatives as Small Molecule GLI1 Inhibitors Identified by Virtual Screening” (ACS Med Chem Lett, 2022).
Calls of active or inactive are those of the source. The rule behind the calls is not given here.

Assays:
[1] = test system: Daoy; assay: Antiproliferative activity against human DaOY cells assessed as reduction in cell viability incubated for 72 hrs by trypan blue or crystal violet staining based assay; type: functional
Summary of the method: (§1)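 IC50 in micromolar, fitted from triplicate experiments in human melanoma A375 and medulloblastoma DAOY cells.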

[2] = test system: A-375; assay: Antiproliferative activity against human A375 cells assessed as reduction in cell viability incubated for 72 hrs by trypan blue or crystal violet staining based assay; type: functional; details: A-375, 72 h; summary of the method: as §1
[3] = test system: NIH3T3; assay: Inhibition of hedgehog signalling in SAG-induced mouse NIH3T3 cells assessed as decrease in GLI1 protein expression level at 1 uM for 48 hrs by Western blot analysis; type: cell-based
Summary of the method: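 Murine NIH3T3 cells, endogenous Hh pathway activated with the SMO agonist SAG (100 nM), co-treated with compound (1 μM), DMSO vehicle or GANT61 (5 μM) for 48 h. Endogenous GLI1 detected by Western blot with HSP90 as loading control. Reduction graded qualitatively, e.g. "+" weak, "NA" not affected.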

Compound | IC50 [2] | IC50 [1] | inhibition [3]
COc1ccc(C(NC(C)=O)c2cc(Cl)c3cccnc3c2O)cc1OC (stereo not given) | 110 nM | 210 nM | Active
CCCC(=O)NC(c1ccc(C)cc1)c1cc(Cl)c2cccnc2c1O (stereo not given) | 120 nM | 100 nM | Active
CCCC(=O)NC(c1ccc(C(C)C)cc1)c1cc(Cl)c2cccnc2c1O (stereo not given) | 120 nM | 90 nM | Active
CCCCC(=O)NC(c1ccc(Cl)cc1)c1ccc2cccnc2c1O (stereo not given) | 710 nM | 330 nM | Active
CCCC(=O)NC(c1ccccc1Cl)c1cc(Cl)c2cccnc2c1O (stereo not given) | 100 nM | 100 nM | Active
Clc1cnc2c3c(ccc2c1)CN(CCCN1CCOCC1)CO3 | 150 nM | 1200 nM | Active
COc1ccc(C(NC(=O)C(C)C)c2cc(Cl)c3cccnc3c2O)cc1OC (stereo not given) | 130 nM | 100 nM | Active
Oc1c(C(NCCc2ccccc2)c2ccc(Cl)cc2Cl)ccc2cccnc12 (stereo not given) | 190 nM | 150 nM | Active
CCCCC(=O)NC(c1ccc(Cl)cc1Cl)c1ccc2cccnc2c1O (stereo not given) | 1120 nM | 150 nM | Active
Oc1c(CNCCc2ccccc2)ccc2cccnc12 | 390 nM | 330 nM | Active
CCCC(=O)NC(c1ccc(OC)c(OC)c1)c1ccc2cccnc2c1O (stereo not given) | 130 nM | 110 nM | Active
CCCC(=O)NC(c1ccc(Cl)cc1)c1cc(Cl)c2cccnc2c1O (stereo not given) | 120 nM | 100 nM | 
CCCC(=O)NC(c1ccccc1)c1cc(Cl)c2cccnc2c1O (stereo not given) | 130 nM | 110 nM | 
CCCCOc1ccnc2c(O)c(CNC(=O)C3CCCCC3)ccc12 | 540 nM | 510 nM | Active
CCCCC(=O)NC(c1cc(Cl)cc(Cl)c1)c1ccc2cccnc2c1O (stereo not given) | 90 nM | 140 nM | Active
CCCCC(=O)NC(c1ccc(Cl)c(Cl)c1)c1ccc2cccnc2c1O (stereo not given) | 320 nM | 100 nM | Active
CCCC(=O)NC(c1ccc(N(CC)CC)cc1)c1cc(Cl)c2cccnc2c1O (stereo not given) | 130 nM | 100 nM | Active
CCCC(=O)NC(c1ccc(Cl)cc1Cl)c1ccc2cccnc2c1O (stereo not given) | 110 nM | 190 nM | Active

Continued, in another order:

IC50 [2] | Compound | IC50 [1] | inhibition [3]
300 nM | c1cnc2c3c(ccc2c1)CN(C1CCCCC1)CO3 | 500 nM | Active
1010 nM | O=C(NC(c1ccc(Cl)cc1Cl)c1ccc2cccnc2c1O)C1CCCCC1 (stereo not given) | 240 nM | Active
380 nM | c1cnc2c3c(ccc2c1)CN(CC1CCCCC1)CO3 | 1000 nM | Active
130 nM | c1ccc(CCN2COc3c(ccc4cccnc34)C2)cc1 | 190 nM | Active
300 nM | c1ccc2c(c1)CCCC2N1COc2c(ccc3cccnc23)C1 (stereo not given) | 600 nM | Active
550 nM | O=C(NCc1ccc2c(OCc3ccccc3)ccnc2c1O)C1CCCCC1 | 260 nM | Active
490 nM | CCCCN1COc2c(ccc3cc(Cl)cnc23)C1 | 380 nM | Active
880 nM | c1cnc2c3c(ccc2c1)CN(C1CCCCCC1)CO3 | 1200 nM | Active
280 nM | c1cnc2c3c(ccc2c1)CN(C1CCCCCCC1)CO3 | 290 nM | Active
910 nM | O=C(NCc1ccc2cccnc2c1O)C1CCCCC1 | 720 nM | Active
120 nM | C1=C(CCN2COc3c(ccc4cccnc34)C2)CCCC1 | 230 nM | Active
1100 nM | Fc1cnc2c3c(ccc2c1)CN(CCc1ccccc1)CO3 | 1400 nM | Active
580 nM | COc1ccc(CN2COc3c(ccc4cccnc34)C2)cc1 | 870 nM | Active
320 nM | O=C(NC(c1ccc(Cl)cc1Cl)c1ccc2cccnc2c1O)C1CCCC1 (stereo not given) | 150 nM | Active
500 nM | Fc1cnc2c3c(ccc2c1)CN(C1CCCCC1)CO3 | 300 nM | Active
420 nM | CC1CCC(N2COc3c(ccc4cccnc34)C2)CC1 (stereo not given) | 550 nM | Active
